# Experimental data reported in ChEMBL document CHEMBL4396885, “Thioether-based 2-aminobenzamide derivatives: Novel HDAC inhibitors with potent in vitro and in vivo antitumor activity” (Eur J Med Chem, 2019).
# Key:
# A549 [1] = assay: Cell cycle arrest in human A549 cells assessed as accumulation of cells at S phase at 0.5 uM after 48 hrs by propidium iodide staining-based flow cytometry (reference value: 12.83%); type: functional
# A549 [2] = assay: Induction of apoptosis in human A549 cells assessed as viable cells at 1 uM after 48 hrs by Annexin V-FITC/propidium iodide staining based flow cytometry (reference value: 98%); type: functional; details: A549, 48 h, read-out: Activity
# In short: (§1)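 A549 seeded 4×10⁶ cells/well, dosed after 12 h with compound at various concentrations, harvested after 48 h. Resuspended in annexin-binding buffer, stained with Annexin V-FITC and propidium iodide for 15 min in the dark, analysed by flow cytometry; means of three separate experiments.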
# A549 [3] = assay: Induction of apoptosis in human A549 cells assessed as viable cells at 0.5 uM after 48 hrs by Annexin V-FITC/propidium iodide staining based flow cytometry (reference value: 98%); type: functional; details: A549, 48 h, read-out: Activity; in short: as §1
# HeLa [4] = assay: Antiproliferative activity against human HeLa cells assessed as decrease in cell viability after 72 hrs by CCK-8 assay; type: functional, cell-based
# In short: (§2)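 Cells grown to 70–85% confluence (A375, A549, HCT116 in RPMI1640; HeLa, SMMC7721 in DMEM; 10% FBS, 37 °C, 5% CO2), seeded 4000/well, dosed after 12 h across a concentration range, incubated 72 h, then CCK-8 for 1 h; absorbance at 450 nm. IC50 as mean ± SD of three separate experiments.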
# HeLa [5] = assay: Antiproliferative activity against human HeLa cells assessed as growth inhibition at 8 uM after 72 hrs by CCK-8 assay relative to control; type: functional; details: read-out: GI
# A549 [6] = assay: Induction of apoptosis in human A549 cells assessed as viable cells at 2 uM after 48 hrs by Annexin V-FITC/propidium iodide staining based flow cytometry (reference value: 98%); type: functional; details: A549, 48 h, read-out: Activity; in short: as §1
# SMMC-7721 [7] = assay: Antiproliferative activity against human SMMC7721 cells assessed as decrease in cell viability after 72 hrs by CCK-8 assay; type: functional, cell-based; details: SMMC-7721, 72 h; in short: as §2
# A549 [8] = assay: Antiproliferative activity against human A549 cells assessed as decrease in cell viability after 72 hrs by CCK-8 assay; type: functional, cell-based; details: A549, 72 h; in short: as §2
# A549 [9] = assay: Induction of apoptosis in human A549 cells assessed as early apoptotic cells at 0.5 uM after 48 hrs by Annexin V-FITC/propidium iodide staining based flow cytometry (reference value: 1.19%); type: functional; in short: as §1
# A549 [10] = assay: Cell cycle arrest in human A549 cells assessed as accumulation of cells at G0/G1 phase at 0.5 uM after 48 hrs by propidium iodide staining-based flow cytometry (reference value: 73.35%); type: functional
# A549 [11] = assay: Cell cycle arrest in human A549 cells assessed as accumulation of cells at G2/M phase at 0.5 uM after 48 hrs by propidium iodide staining-based flow cytometry (reference value: 13.62%); type: functional
# A549 [12] = assay: Cell cycle arrest in human A549 cells assessed as accumulation of cells at S phase at 1 uM after 48 hrs by propidium iodide staining-based flow cytometry (reference value: 12.83%); type: functional
# A549 [13] = assay: Induction of apoptosis in human A549 cells assessed as necrotic cells at 0.5 uM after 48 hrs by Annexin V-FITC/propidium iodide staining based flow cytometry (reference value: 0.135%); type: functional; in short: as §1
# HCT-116 [14] = assay: Antiproliferative activity against human HCT116 cells assessed as growth inhibition at 2 uM after 72 hrs by CCK-8 assay relative to control; type: functional; details: HCT-116, 72 h, read-out: GI
# A549 [15] = assay: Induction of apoptosis in human A549 cells assessed as early apoptotic cells at 1 uM after 48 hrs by Annexin V-FITC/propidium iodide staining based flow cytometry (reference value: 1.19%); type: functional; in short: as §1
# A549 [16] = assay: Cell cycle arrest in human A549 cells assessed as accumulation of cells at G2/M phase at 2 uM after 48 hrs by propidium iodide staining-based flow cytometry (reference value: 13.62%); type: functional
# A-375 [17] = assay: Antiproliferative activity against human A375 cells assessed as growth inhibition at 2 uM after 72 hrs by CCK-8 assay relative to control; type: functional; details: A-375, 72 h, read-out: GI
# A549 [18] = assay: Cell cycle arrest in human A549 cells assessed as accumulation of cells at G0/G1 phase at 2 uM after 48 hrs by propidium iodide staining-based flow cytometry (reference value: 73.35%); type: functional
# A549 [19] = assay: Antitumor activity against human A549 cells xenografted in Balb/c nude mouse assessed as tumor growth inhibition at 25 mg/kg, ip administered twice per day for 21 days relative to control; type: functional; details: 504 h, read-out: TGI
# In short: (§3)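 Female BALB/c nude mice, 5–6 weeks, implanted s.c. in right axilla with 3×10⁶ A549 cells; randomized at ~95 mm³ tumor volume, 4 per group. Dosed ip 25 mg/kg twice daily for 21 days; vehicle controls got DMA & 5% Solutol HS-15 (5:95). Tumor size (V=length×width²/2) and body weight measured every 3 days; TGI from volume change relative to control.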
# A549 [20] = assay: Antiproliferative activity against human A549 cells assessed as growth inhibition at 2 uM after 72 hrs by CCK-8 assay relative to control; type: functional; details: A549, 72 h, read-out: GI
# A549 [21] = assay: Cell cycle arrest in human A549 cells assessed as accumulation of cells at G0/G1 phase at 1 uM after 48 hrs by propidium iodide staining-based flow cytometry (reference value: 73.35%); type: functional
# HCT-116 [22] = assay: Antiproliferative activity against human HCT116 cells assessed as growth inhibition at 8 uM after 72 hrs by CCK-8 assay relative to control; type: functional; details: HCT-116, 72 h, read-out: GI
# A-375 [23] = assay: Antiproliferative activity against human A375 cells assessed as decrease in cell viability after 72 hrs by CCK-8 assay; type: functional, cell-based; details: A-375, 72 h; in short: as §2
# A549 [24] = assay: Antiproliferative activity against human A549 cells assessed as growth inhibition at 8 uM after 72 hrs by CCK-8 assay relative to control; type: functional; details: A549, 72 h, read-out: GI
# HeLa [25] = assay: Antiproliferative activity against human HeLa cells assessed as growth inhibition at 2 uM after 72 hrs by CCK-8 assay relative to control; type: functional; details: read-out: GI
# A549 [26] = assay: Induction of apoptosis in human A549 cells assessed as late apoptotic cells at 0.5 uM after 48 hrs by Annexin V-FITC/propidium iodide staining based flow cytometry (reference value: 0.637%); type: functional; in short: as §1
# A549 [27] = assay: Induction of apoptosis in human A549 cells assessed as late apoptotic cells at 1 uM after 48 hrs by Annexin V-FITC/propidium iodide staining based flow cytometry (reference value: 0.637%); type: functional; in short: as §1
# A549 [28] = assay: Induction of apoptosis in human A549 cells assessed as early apoptotic cells at 2 uM after 48 hrs by Annexin V-FITC/propidium iodide staining based flow cytometry (reference value: 1.19%); type: functional; in short: as §1
# HCT-116 [29] = assay: Antiproliferative activity against human HCT116 cells assessed as decrease in cell viability after 72 hrs by CCK-8 assay; type: functional, cell-based; details: HCT-116, 72 h; in short: as §2
# A549 [30] = assay: Induction of apoptosis in human A549 cells assessed as late apoptotic cells at 2 uM after 48 hrs by Annexin V-FITC/propidium iodide staining based flow cytometry (reference value: 0.637%); type: functional; in short: as §1
# A549 [31] = assay: Cell cycle arrest in human A549 cells assessed as accumulation of cells at S phase at 2 uM after 48 hrs by propidium iodide staining-based flow cytometry (reference value: 12.83%); type: functional
# SMMC-7721 [32] = assay: Antiproliferative activity against human SMMC7721 cells assessed as growth inhibition at 8 uM after 72 hrs by CCK-8 assay relative to control; type: functional; details: SMMC-7721, 72 h, read-out: GI
# SMMC-7721 [33] = assay: Antiproliferative activity against human SMMC7721 cells assessed as growth inhibition at 2 uM after 72 hrs by CCK-8 assay relative to control; type: functional; details: SMMC-7721, 72 h, read-out: GI
# A-375 [34] = assay: Antiproliferative activity against human A375 cells assessed as growth inhibition at 8 uM after 72 hrs by CCK-8 assay relative to control; type: functional; details: A-375, 72 h, read-out: GI
# A549 [35] = assay: Induction of apoptosis in human A549 cells assessed as necrotic cells at 1 uM after 48 hrs by Annexin V-FITC/propidium iodide staining based flow cytometry (reference value: 0.135%); type: functional; in short: as §1
# A549 [36] = assay: Cell cycle arrest in human A549 cells assessed as accumulation of cells at G2/M phase at 1 uM after 48 hrs by propidium iodide staining-based flow cytometry (reference value: 13.62%); type: functional
# A549 [37] = assay: Induction of apoptosis in human A549 cells assessed as necrotic cells at 2 uM after 48 hrs by Annexin V-FITC/propidium iodide staining based flow cytometry (reference value: 0.135%); type: functional; in short: as §1
# [38] = Toxicity against nude Balb/c mouse xenografted with human A549 cells assessed as no change in body weight at 25 mg/kg, ip administered twice per day for 21 days and measured every 3 days during compound dosing; type: organism-based; details: in vivo; in short: as §3
smiles,measurement,setting,value
CC(=O)Nc1ccc(C(=O)Nc2ccccc2N)cc1 [TACEDINALINE],Activity,A549 [1],7.64%
same,viability at 1 µM,A549 [2],89.7%
same,viability at 0.5 µM,A549 [3],92.4%
same,IC50,HeLa [4],13.4 µM
same,inhibition of growth at 8 µM,HeLa [5],29.1%
same,viability at 2 µM,A549 [6],83.3%
same,IC50,SMMC-7721 [7],14.1 µM
same,IC50,A549 [8],16.4 µM
same,Activity,A549 [9],1.17%
same,Activity,A549 [10],76.99%
same,Activity,A549 [11],15.37%
same,Activity,A549 [12],6.73%
same,Activity,A549 [13],4.6%
same,inhibition of growth at 2 µM,HCT-116 [14],13%
same,Activity,A549 [15],3.92%
same,Activity,A549 [16],15.25%
same,inhibition of growth at 2 µM,A-375 [17],12.8%
same,Activity,A549 [18],77.38%
same,inhibition in vivo at 25 mg/kg,A549 [19],46.8%
same,inhibition of growth at 2 µM,A549 [20],23.5%
same,Activity,A549 [21],75.86%
same,inhibition of growth at 8 µM,HCT-116 [22],44%
same,IC50,A-375 [23],9.64 µM
same,inhibition of growth at 8 µM,A549 [24],29.1%
same,inhibition of growth at 2 µM,HeLa [25],23.5%
same,Activity,A549 [26],1.86%
same,Activity,A549 [27],5.87%
same,Activity,A549 [28],3.68%
same,IC50,HCT-116 [29],6.39 µM
same,Activity,A549 [30],9.92%
same,Activity,A549 [31],7.37%
same,inhibition of growth at 8 µM,SMMC-7721 [32],29.1%
same,inhibition of growth at 2 µM,SMMC-7721 [33],23.5%
same,inhibition of growth at 8 µM,A-375 [34],46.4%
same,Activity,A549 [35],0.521%
same,Activity,A549 [36],17.41%
same,Activity,A549 [37],3.15%
same,Activity,[38],Non-Toxic
